Series [1] is filed under the species Rattus norvegicus. The experiment in a line: (§1) Half life period in female Sprague-Dawley rats. The class given is ADME, organism-based. The note with it: in vivo. A digest of the protocol:
(§2)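 Female Sprague–Dawley rats were dosed intravenously at 1 mpk (n = 2) and orally at 2 mpk (n = 3) for pharmacokinetic evaluation.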

The species entered for series [2] is Rattus norvegicus. As to the kind of experiment: (§3) Bioavailability in rat (Sprague-Dawley) (female). It counts as ADME, organism-based. As to conditions: in vivo. A digest of the protocol:
as §2

The species entered for series [3] is Rattus norvegicus. As to the kind of experiment: (§4) Plasma clearance of the compound in female Sprague-Dawley rats. The class given is ADME, organism-based. The note with it: in vivo. In outline:
as §2

Series [4] has as its target T1, Estrogen receptor (Rattus norvegicus) (UniProt P06211+Q62986). As to conditions: at 1 mg/kg; call rule not given here.
A short description of series [5]: as §1. It counts as ADME, organism-based. As to conditions: female, Sprague-Dawley, rat, in vivo. In outline: as §2
The nature of series [6]: as §3. It counts as ADME, organism-based. The note with it: female, Sprague-Dawley, in vivo. In outline: as §2
Series [7] can be described thus: as §4. The class given is ADME, organism-based. The note with it: female, Sprague-Dawley, rat, plasma. In outline: as §2
Series [8] concerns the target T1, Estrogen receptor (Rattus norvegicus). The note with it: at 1 mg/kg. The source holds these as a separate data set.
For series [9], the target named is T2, Estrogen receptor beta (Homo sapiens, UniProt Q92731).
T2 sequence (Q92731 whole entry): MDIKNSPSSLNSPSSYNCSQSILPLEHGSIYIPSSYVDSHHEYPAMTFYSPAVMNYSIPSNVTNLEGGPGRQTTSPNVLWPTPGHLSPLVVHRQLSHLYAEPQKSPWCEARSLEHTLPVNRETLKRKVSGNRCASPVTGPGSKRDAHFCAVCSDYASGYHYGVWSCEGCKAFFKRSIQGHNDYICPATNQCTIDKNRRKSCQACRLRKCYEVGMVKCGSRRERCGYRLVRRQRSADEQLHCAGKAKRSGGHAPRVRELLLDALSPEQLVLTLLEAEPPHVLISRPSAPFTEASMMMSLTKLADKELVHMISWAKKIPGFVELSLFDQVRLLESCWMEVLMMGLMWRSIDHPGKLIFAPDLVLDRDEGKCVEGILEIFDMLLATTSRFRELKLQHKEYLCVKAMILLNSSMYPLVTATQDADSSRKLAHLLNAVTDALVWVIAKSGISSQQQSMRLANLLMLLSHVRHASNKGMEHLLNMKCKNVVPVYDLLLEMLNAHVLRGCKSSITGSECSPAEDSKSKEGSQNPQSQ
Series [10] addresses T3, Estrogen receptor (Homo sapiens, UniProt P03372).
T3 sequence (P03372 whole entry): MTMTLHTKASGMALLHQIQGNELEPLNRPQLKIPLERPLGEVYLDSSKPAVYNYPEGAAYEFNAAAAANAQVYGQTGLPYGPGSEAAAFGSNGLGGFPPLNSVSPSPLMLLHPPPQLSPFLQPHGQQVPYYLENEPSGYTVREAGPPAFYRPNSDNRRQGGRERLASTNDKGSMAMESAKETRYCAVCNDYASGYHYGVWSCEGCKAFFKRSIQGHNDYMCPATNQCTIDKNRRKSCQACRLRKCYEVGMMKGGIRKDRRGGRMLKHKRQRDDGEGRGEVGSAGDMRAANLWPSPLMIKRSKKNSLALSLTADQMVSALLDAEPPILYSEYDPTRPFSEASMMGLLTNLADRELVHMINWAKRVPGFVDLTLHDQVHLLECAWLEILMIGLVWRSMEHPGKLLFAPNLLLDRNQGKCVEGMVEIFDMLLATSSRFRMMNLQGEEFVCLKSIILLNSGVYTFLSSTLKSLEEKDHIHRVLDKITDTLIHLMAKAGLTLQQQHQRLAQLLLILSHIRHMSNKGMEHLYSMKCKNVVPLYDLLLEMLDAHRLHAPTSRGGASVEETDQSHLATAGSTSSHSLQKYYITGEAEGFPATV

Series [11] has as its target T3, Estrogen receptor. The experiment in a line: Agonist effect in transcriptional activation in HEK293 cells expressing human estrogen receptor alpha; NA= not active. It counts as functional, cell-based.
Series [12] addresses T2, Estrogen receptor beta. The experiment in a line: Agonist effect in transcriptional activation in HEK293 cells expressing human estrogen receptor beta; NA= not active. The class given is functional, cell-based.
The target in series [13] is T1, Estrogen receptor (Rattus norvegicus). The note with it: at 1 mg/kg. The source holds these as a separate data set.
Series [14] has the same target. The note with it: at 1 mg/kg. The source holds these as a separate data set.
In series [15] the target is T2, Estrogen receptor beta. The experiment in a line: Potency in cellular transactivation assay utilizing HEK293 cells stably co-transfected with human estrogen receptor beta and the alkaline phosphatase reporter gene. It counts as functional, cell-based. (In a reporter assay the amount or activity of a reporter protein is the signal.)
Series [16] concerns the target T3, Estrogen receptor. As to the kind of experiment: Potency in cellular transactivation assay utilizing HEK293 cells stably co-transfected with human estrogen receptor alpha and the alkaline phosphatase reporter gene. The class given is functional, cell-based.

Each structure is given as a SMILES string.

Molecule `Oc1ccc([C@@H]2Sc3cc(O)ccc3O[C@@H]2c2ccc(OCCN3CCCCC3)cc2)cc1` (stereo in doubt; 11) came in with a T1/2 in the series filed under Rattus norvegicus [1] of 3.8 h. The molecule also gave a F in the series filed under Rattus norvegicus [2] of 31%. The same molecule yielded a CL in the series filed under Rattus norvegicus [3] of 5 mL/min/kg.

In the case of `Oc1ccc([C@H]2Sc3cc(O)ccc3O[C@H]2c2ccc(OCCN3CCCCC3)cc2)cc1`, the Estrogenic effect in series [4] came to 9%. The half-life (in general, how long it takes for the measured level to halve) in series [5] is 204 min. In addition, the bioavailability (in general, dose-corrected exposure relative to a reference, in per cent) in series [6] was determined as 62%. In series [7], the clearance (usually the rate of elimination divided by the concentration) amounted to 10 mL/min/kg.

Consider `Oc1ccc([C@H]2Sc3c(ccc(O)c3F)O[C@H]2c2ccc(OCCN3CCCCC3)cc2)cc1`, for which the Antagonism in series [8] was found to be 100%. The Estrogenic effect in series [4] was 1%. For the same molecule, the values for the IC50 against Estrogen receptor beta [9] and against Estrogen receptor [10] were 18 nM and 1 nM, respectively. In series [5], this molecule showed a half-life of 186 min. The molecule also gave a bioavailability in series [6] of 37%. The molecule further showed a clearance in [7] of 18 mL/min/kg.

`Oc1ccc([C@@H]2Sc3cc(O)ccc3O[C@@H]2c2ccc(OCCN3CCCCC3)cc2)cc1` (stereo in doubt; 11L) [listing 1 of 2 here] yielded an Antagonism in series [8] of 16%. For the same molecule, the Estrogenic effect in series [4] came out at 1%.

Turning to `CC1CCCC(C)N1CCOc1ccc([C@@H]2Oc3ccc(O)cc3S[C@@H]2c2cccc(O)c2)cc1` (stereo partly drawn), the IC50 – broadly, the concentration needed to halve the response being measured – on Estrogen receptor [11] is “Not Active”; on Estrogen receptor beta [12] it was “Not Active”; against Estrogen receptor beta [9], 350 nM; at Estrogen receptor [10] it was 3.4 nM. The Estrogenic effect in series [13] turned out to be 30%. Moreover, the Antagonism in series [14] turned out to be 43%.

On to `Oc1ccc([C@@H]2Sc3c(F)cc(O)cc3O[C@@H]2c2ccc(OCCN3CCCCC3)cc2)cc1`, for which the IC50 against Estrogen receptor beta [9] came to 13 nM; against Estrogen receptor beta [15], 516 nM; on Estrogen receptor [16], 6.1 nM; at Estrogen receptor [10], 0.5 nM. The same molecule had a half-life in [5] of 354 min. Also, in [13], the Estrogenic effect is -2%. Moreover, the Antagonism in series [14] turned out to be 89%. For the same molecule, in [6], the bioavailability is 4.4%. Besides, the clearance in series [7] stood at 41 mL/min/kg.

Turning to `Oc1ccc([C@@H]2Sc3cc(O)ccc3O[C@@H]2c2ccc(OCCN3CCCCC3)cc2)cc1` (stereo in doubt; 11L) [listing 2 of 2 here], the T1/2 in the series listed under Rattus norvegicus [1] was 1.6 h. In the series filed under Rattus norvegicus [2], the F is recorded as 10%. In the series filed under Rattus norvegicus [3], this molecule came in with a CL of 31 mL/min/kg.

As for `Oc1ccc([C@@H]2Sc3c(ccc(O)c3F)O[C@@H]2c2ccc(OCCN3CCCCC3)cc2)cc1`, the IC50 on Estrogen receptor beta [9] amounted to 13.2 nM; against Estrogen receptor beta [15] it was 177 nM; against Estrogen receptor [16] it was 2.5 nM; against Estrogen receptor [10], 0.8 nM. Moreover, in [5], the half-life is 144 min. Further, the Estrogenic effect in series [13] was 7%. Also, the Antagonism in series [14] stood at 76%. This molecule also displayed a bioavailability in series [6] of 22%. Moreover, the clearance in series [7] was 16 mL/min/kg.

These data come from ChEMBL document CHEMBL1146754, “Estrogen receptor ligands. Part 4: The SAR of the syn-dihydrobenzoxathiin SERAMs” (Bioorg Med Chem Lett, 2004).
